According to ChEMBL document CHEMBL3616369, “N-O-Isopropyl Sulfonamido-Based Hydroxamates as Matrix Metalloproteinase Inhibitors: Hit Selection and in Vivo Antiangiogenic Activity” (J Med Chem, 2015):
Calls of active or inactive are those of the source. No cut-off for these calls is given here.

Assays:
HUVEC [1] = test: Inhibition of FBS-induced cell morphogenesis in human HUVEC after 6 hrs by matrigel assay; format: functional, cell-based
In short: (§1)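 Matrigel (10 mg/mL) polymerized 1 h at 37 °C. HUVEC (50x10^4/well) in complete medium with 10% FBS, with or without inhibitor at various concentrations, layered on top. After 6 h, capillary-like organization imaged by inverted microscope; mesh number counted as tubulogenic efficiency.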

[2] = target: T1, Matrix metalloproteinase-9 (Homo sapiens, UniProt P14780); test: Inhibition of MMP9 gelatinase activity in human HUVEC at 0.001 uM by gel zymography
T1 sequence (P14780 whole entry): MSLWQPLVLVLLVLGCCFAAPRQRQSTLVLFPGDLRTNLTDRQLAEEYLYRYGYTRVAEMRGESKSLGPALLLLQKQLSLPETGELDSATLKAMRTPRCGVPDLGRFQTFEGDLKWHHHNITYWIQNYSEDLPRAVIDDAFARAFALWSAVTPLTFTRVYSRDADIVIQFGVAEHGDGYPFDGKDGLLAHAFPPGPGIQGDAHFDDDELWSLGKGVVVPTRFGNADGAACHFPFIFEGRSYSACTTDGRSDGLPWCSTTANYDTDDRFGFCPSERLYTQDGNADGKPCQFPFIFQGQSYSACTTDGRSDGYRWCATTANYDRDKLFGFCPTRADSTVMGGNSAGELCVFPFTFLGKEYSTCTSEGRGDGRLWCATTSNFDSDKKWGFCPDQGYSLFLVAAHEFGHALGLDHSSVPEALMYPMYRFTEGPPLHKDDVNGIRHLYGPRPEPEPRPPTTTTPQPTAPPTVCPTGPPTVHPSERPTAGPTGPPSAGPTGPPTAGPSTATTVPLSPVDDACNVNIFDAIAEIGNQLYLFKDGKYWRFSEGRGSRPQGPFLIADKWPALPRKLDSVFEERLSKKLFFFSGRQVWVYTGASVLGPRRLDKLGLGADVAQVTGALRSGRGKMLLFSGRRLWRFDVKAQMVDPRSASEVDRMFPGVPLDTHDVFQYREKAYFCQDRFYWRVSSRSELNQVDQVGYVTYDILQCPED
In short: (§2)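 Gelatin zymography on 10% polyacrylamide gels with 0.1% gelatin and SDS, samples unheated. Gels renatured 30 min at room temperature. Either untreated-HUVEC conditioned medium run and gel lane slices developed overnight at 37 °C in developing buffer containing inhibitor, or medium from inhibitor-treated HUVEC developed overnight without inhibitor. Coomassie stained; bands quantified by densitometry.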

HUVEC [3] = test: Inhibition of cell migration in human HUVEC at 0.001 to 10 uM after 6 hrs using modified Boyden chambers; format: functional, cell-based
In short: (§3)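 Modified Boyden chamber. HUVEC (5x10^4), PBS-washed, in serum-free medium with or without inhibitor in upper compartment; 10% FBS or serum-free medium below. 8 µm polycarbonate filters coated with collagen 50 µg/mL (migration, 6 h) or matrigel 1 mg/mL (invasion, overnight). Cells on lower surface ethanol-fixed, stained, counted blind in eight fields. Three experiments in duplicate; one-way ANOVA.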

HUVEC [4] = test: Inhibition of cell migration in human HUVEC after 6 hrs using modified Boyden chambers; format: functional, cell-based; in short: as §3
Interstitial collagenase = target: T2, Interstitial collagenase (Homo sapiens, UniProt P03956); test: Inhibition of recombinant human activated-MMP1 using Mca-Lys-Pro-Leu-Gly-Leu-Dap(Dnp)-Ala-Arg-NH2 as fluorogenic substrate incubated for 4 hrs followed by substrate addition measured every 10 secs for 20 mins by fluorometric assay
T2 sequence (P03956 whole entry): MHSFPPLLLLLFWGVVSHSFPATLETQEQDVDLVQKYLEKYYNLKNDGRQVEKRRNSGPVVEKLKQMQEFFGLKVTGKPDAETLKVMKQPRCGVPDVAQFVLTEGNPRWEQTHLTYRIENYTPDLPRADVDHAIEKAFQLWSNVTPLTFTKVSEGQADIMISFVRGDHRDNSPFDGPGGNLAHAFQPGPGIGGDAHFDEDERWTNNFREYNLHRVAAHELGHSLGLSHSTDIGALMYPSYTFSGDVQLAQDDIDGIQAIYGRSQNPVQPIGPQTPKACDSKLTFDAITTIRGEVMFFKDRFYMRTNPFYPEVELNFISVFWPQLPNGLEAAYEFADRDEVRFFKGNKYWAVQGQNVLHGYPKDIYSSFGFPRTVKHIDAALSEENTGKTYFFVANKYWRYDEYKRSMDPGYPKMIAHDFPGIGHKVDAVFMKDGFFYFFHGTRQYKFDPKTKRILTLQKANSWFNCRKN
In short: (§4)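 Recombinant human MMPs. Pro-forms activated with APMA: MMP-2 2 mM 1 h, MMP-9 1 mM 1 h, MMP-1 2 mM 2 h, MMP-13 1 mM 35 min, all 37 °C. MMP-3 activated with trypsin 4.4 µg/mL 30 min, then soybean trypsin inhibitor. Final enzyme 0.5 (MMP-2), 1.3 (MMP-9), 1.0 (MMP-14cd), 2.0 (MMP-1), 0.66 (MMP-13), 5 nM (MMP-3). Preincubated with inhibitor 4 h at 25 °C in Tris 50 mM pH 7.5, NaCl 150 mM, CaCl2 10 mM, Brij 35 0.05%, DMSO 1%. Substrate 2 µM final; fluorescence (ex 325/em 395 nm) every 10 s for 20 min. IC50 from vi/vo = 1/(1+[I]/IC50).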

HUVEC [5] = test: Inhibition of PMA-stimulated MMP2 protein expression in human HUVEC after 24 hrs by Western blot analysis relative to control; format: functional
In short: (§5)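 HUVEC (2x10^6) seeded, attached one day, starved 6 h in serum-free medium with 2% BSA. Pre-treated 3 h with 30 nM PMA, then exposed to inhibitor (10 µM) or DMSO vehicle for 24 h. Conditioned media and cell proteins collected. Equal protein on 10% SDS-PAGE, PVDF blot, milk block, anti-MMP-2, MMP-9 and β-actin antibodies, HRP/ECL detection.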

HUVEC [6] = test: Inhibition of FBS-induced cell invasion in human HUVEC after overnight incubation using modified Boyden chambers; format: functional, cell-based; in short: as §3
HUVEC [7] = test: Inhibition of FBS-induced cell invasion in human HUVEC at 0.001 uM after overnight incubation using modified Boyden chambers; format: functional, cell-based; in short: as §3
[8] = target: T3, 72 kDa type IV collagenase (Homo sapiens, UniProt P08253); test: Inhibition of MMP2 gelatinase activity in human HUVEC at 0.001 uM by gel zymography; in short: as §2
Target sequence in this assay (P08253 110-660 limits assumed): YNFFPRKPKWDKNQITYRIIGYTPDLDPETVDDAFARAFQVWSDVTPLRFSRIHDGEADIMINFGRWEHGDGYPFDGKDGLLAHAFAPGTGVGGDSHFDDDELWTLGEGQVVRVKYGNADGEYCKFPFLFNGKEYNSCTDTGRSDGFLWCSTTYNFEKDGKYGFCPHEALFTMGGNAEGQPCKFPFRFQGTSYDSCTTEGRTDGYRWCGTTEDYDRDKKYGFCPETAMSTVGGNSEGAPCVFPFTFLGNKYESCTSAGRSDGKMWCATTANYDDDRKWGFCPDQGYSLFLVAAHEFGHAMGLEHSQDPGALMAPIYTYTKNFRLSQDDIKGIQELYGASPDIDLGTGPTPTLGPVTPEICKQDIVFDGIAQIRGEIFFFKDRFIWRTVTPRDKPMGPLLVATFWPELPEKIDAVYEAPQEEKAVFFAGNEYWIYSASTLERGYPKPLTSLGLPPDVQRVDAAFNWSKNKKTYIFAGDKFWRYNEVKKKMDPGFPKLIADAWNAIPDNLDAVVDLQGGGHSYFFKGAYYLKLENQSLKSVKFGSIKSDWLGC

Mus musculus [9] = test: Antiangiogenic activity in ip dosed C57/BL6 mouse matrigel sponge assay model assessed as reduction of VEGF-A, TNFalpha and heparin-induced number of CD45-/CD31+ cells after 4 days by flow cytometry; format: functional, organism-based
In short: (§6)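 Matrigel (0.6 mL final) with VTH mix (VEGF-A 100 ng/mL, TNF-α 2 ng/mL, heparin 25 UI/mL), with or without inhibitor at 0.1-1-10 µM, injected s.c. into flanks of male C57/BL6 mice; some groups also given 0.1-1-10 µM i.p. at day 0; 8 mice/group. Plugs recovered after four days. Read-outs: hemoglobin by Drabkin reagent; collagenase IV digest, flow cytometry for CD31+ cells within CD45−CD3− gate. Mean ± SEM.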

[10] = target: T3, 72 kDa type IV collagenase; test: Inhibition of MMP2 in HUVEC assessed as suppression of protein production at 10 uM after 24 hrs by Western blot analysis; in short: as §5
Target sequence in this assay (P08253 110-660 limits assumed): as above

[11] = target: T1, Matrix metalloproteinase-9; test: Inhibition of MMP9 in HUVEC assessed as suppression of protein production at 10 uM after 24 hrs by Western blot analysis; in short: as §5
HUVEC [12] = test: Inhibition of FBS-induced network efficiency of human HUVEC assessed as reduction of number of meshes at 0.001 to 10 uM after 6 hrs by matrigel assay; format: functional, cell-based; in short: as §1
[13] = Induction of apoptosis in human HUVEC assessed as cell viability at 0.001 to 10 uM after 18 hrs using Annexin-V and 7-amino-actinomycin-D staining by flow fluorocytometry analysis; format: cell-based; settings: HUVEC cells, read-out: Activity
In short: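 HUVEC (1x10^5) plated in six-well plates, adhered overnight. Treated in growth medium with inhibitor (10 nM–10 µM) or hydrogen peroxide (100–200 µM) overnight. Stained 15 min at room temperature in the dark with FITC-Annexin V and 7-AAD in HEPES/NaCl/CaCl2 binding buffer pH 7.4. Analysed by flow cytometry.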

HUVEC [14] = test: Inhibition of PMA-stimulated MMP2 mRNA expression in human HUVEC after 24 hrs by QT-PCR analysis; format: functional, cell-based
In short: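 HUVEC starved, PMA pre-treated (30 nM, 3 h), then exposed to inhibitor for 24 h before RNA extraction. Real-time PCR with SYBR Green, 45 cycles (95 °C 10 s, 60 °C 15 s, 72 °C 15 s), with melting-curve check.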

[15] = target: T1, Matrix metalloproteinase-9; test: Inhibition of MMP9 gelatinase activity in human HUVEC by gel zymography; in short: as §2
HUVEC [16] = test: Cytotoxicity against human HUVEC assessed as reduction of cell growth at 0.001 to 10 uM after 24 to 96 hrs by MTT assay; format: cell-based; settings: in the assay text read “0.01 to 10 uM” for “0.001 to 10 uM”
In short: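 HUVEC (passages 3–6) seeded at 1000/well in complete medium. After adhesion, fresh medium with or without inhibitor, 10 nM–10 µM. Incubated 24, 48, 72 and 96 h; MTT absorbance read at 570 nm.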

Stromelysin-1 = Stromelysin-1 (Homo sapiens, UniProt P08254); test: Inhibition of recombinant human activated-MMP3 using Mca-Lys-Pro-Leu-Gly-Leu-Dap(Dnp)-Ala-Arg-NH2 as fluorogenic substrate incubated for 4 hrs followed by substrate addition measured every 10 secs for 20 mins by fluorometric assay; in short: as §4
Stromelysin-1, sequence (P08254 whole entry): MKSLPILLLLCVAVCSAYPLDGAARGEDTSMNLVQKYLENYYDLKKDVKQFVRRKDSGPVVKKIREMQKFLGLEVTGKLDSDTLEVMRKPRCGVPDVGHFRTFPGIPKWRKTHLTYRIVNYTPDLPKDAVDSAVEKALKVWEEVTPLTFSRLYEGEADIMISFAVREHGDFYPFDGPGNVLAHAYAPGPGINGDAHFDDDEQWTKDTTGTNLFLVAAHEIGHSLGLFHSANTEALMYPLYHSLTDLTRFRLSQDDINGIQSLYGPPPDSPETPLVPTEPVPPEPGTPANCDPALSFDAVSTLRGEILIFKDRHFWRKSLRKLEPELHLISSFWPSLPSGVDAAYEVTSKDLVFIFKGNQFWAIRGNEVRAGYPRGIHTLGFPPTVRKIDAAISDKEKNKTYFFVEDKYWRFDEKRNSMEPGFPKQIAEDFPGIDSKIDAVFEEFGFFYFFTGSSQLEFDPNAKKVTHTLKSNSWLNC

[17] = target: T3, 72 kDa type IV collagenase; test: Inhibition of MMP2 gelatinase activity in human HUVEC by gel zymography; in short: as §2
Target sequence in this assay (P08253 110-660 limits assumed): as the sequence (P08253 110-660 limits assumed) above

[18] = target: T3, 72 kDa type IV collagenase; test: Inhibition of MMP2 in HUVEC assessed as suppression of protein release at 10 uM after 24 hrs by Western blot analysis; in short: as §5
Target sequence in this assay (P08253 110-660 limits assumed): as above

[19] = target: T1, Matrix metalloproteinase-9; test: Inhibition of MMP9 in HUVEC assessed as suppression of protein release at 10 uM after 24 hrs by Western blot analysis; in short: as §5
Mus musculus [20] = test: Antiangiogenic activity in C57/BL6 mouse matrigel sponge assay model assessed as reduction of VEGF-A, TNFalpha and heparin-induced hemoglobin content at 0.1 to 10 uM, sc; format: functional, organism-based; in short: as §6
Mus musculus [21] = species: Mus musculus; test: Antiangiogenic activity in C57/BL6 mouse matrigel sponge assay model assessed as reduction of VEGF-A, TNFalpha and heparin-induced number of CD45-/CD31+ cells treated in plugs by flow cytometry; format: functional, organism-based; in short: as §6
HUVEC [22] = test: Inhibition of FBS-induced capillary-like network organization in human HUVEC at 0.001 to 10 uM after 6 hrs by matrigel assay; format: functional, cell-based; in short: as §1
[23] = target: T1, Matrix metalloproteinase-9; test: Inhibition of recombinant human activated-MMP9 using Mca-Lys-Pro-Leu-Gly-Leu-Dap(Dnp)-Ala-Arg-NH2 as fluorogenic substrate incubated for 4 hrs followed by substrate addition measured every 10 secs for 20 mins by fluorometric assay; in short: as §4
[24] = target: Matrix metalloproteinase-14 (Homo sapiens, UniProt P50281); test: Inhibition of recombinant human catalytic domain MMP14 using Mca-Lys-Pro-Leu-Gly-Leu-Dap(Dnp)-Ala-Arg-NH2 as fluorogenic substrate incubated for 4 hrs followed by substrate addition measured every 10 secs for 20 mins by fluorometric assay; in short: as §4
HUVEC [25] = test: Inhibition of FBS-induced cell invasion in human HUVEC at 0.001 to10 uM after overnight incubation using modified Boyden chambers; format: functional, cell-based; in short: as §3
[26] = target: T3, 72 kDa type IV collagenase; test: Inhibition of MMP2 gelatinase activity in human HUVEC at 0.001 to 10 uM by gel zymography; in short: as §2
Target sequence in this assay (P08253 110-660 limits assumed): as above

[27] = target: T3, 72 kDa type IV collagenase; test: Inhibition of recombinant human activated-MMP2 using Mca-Lys-Pro-Leu-Gly-Leu-Dap(Dnp)-Ala-Arg-NH2 as fluorogenic substrate incubated for 4 hrs followed by substrate addition measured every 10 secs for 20 mins by fluorometric assay; in short: as §4
Target sequence in this assay (P08253 whole entry): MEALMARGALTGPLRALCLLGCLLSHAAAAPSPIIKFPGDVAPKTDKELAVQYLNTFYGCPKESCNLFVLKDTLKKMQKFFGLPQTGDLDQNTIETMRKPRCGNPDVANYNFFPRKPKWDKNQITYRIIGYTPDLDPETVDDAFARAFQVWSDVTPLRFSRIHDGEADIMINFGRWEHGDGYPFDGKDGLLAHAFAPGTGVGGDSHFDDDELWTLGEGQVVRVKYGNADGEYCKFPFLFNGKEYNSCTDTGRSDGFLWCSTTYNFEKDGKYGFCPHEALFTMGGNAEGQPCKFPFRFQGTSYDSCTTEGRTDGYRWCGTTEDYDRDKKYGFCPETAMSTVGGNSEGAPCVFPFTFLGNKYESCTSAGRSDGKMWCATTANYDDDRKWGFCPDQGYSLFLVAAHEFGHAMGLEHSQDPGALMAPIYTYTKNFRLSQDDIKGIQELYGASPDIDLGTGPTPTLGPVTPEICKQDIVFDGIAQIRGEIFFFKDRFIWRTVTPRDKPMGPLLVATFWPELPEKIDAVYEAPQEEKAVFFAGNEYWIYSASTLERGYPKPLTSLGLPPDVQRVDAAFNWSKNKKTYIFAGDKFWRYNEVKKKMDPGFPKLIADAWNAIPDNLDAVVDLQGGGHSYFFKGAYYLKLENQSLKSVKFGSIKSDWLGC

[28] = target: T1, Matrix metalloproteinase-9; test: Inhibition of MMP9 gelatinase activity in human HUVEC at 0.001 to 10 uM by gel zymography; in short: as §2
Collagenase 3 = Collagenase 3 (Homo sapiens, UniProt P45452); test: Inhibition of recombinant human activated-MMP13 using Mca-Lys-Pro-Leu-Gly-Leu-Dap(Dnp)-Ala-Arg-NH2 as fluorogenic substrate incubated for 4 hrs followed by substrate addition measured every 10 secs for 20 mins by fluorometric assay; in short: as §4

Row | IC50 (Interstitial collagenase) [nM] | IC50 (Stromelysin-1) [nM] | IC50 [23] [nM] | IC50 [24] [nM] | IC50 [27] [nM] | SMILES | inhibition (HUVEC [3]) | fold change (FC) (HUVEC [5]) | inhibition (HUVEC [12]) | inhibition (HUVEC [14]) | inhibition (HUVEC [22]) | further results
1 | 200 | 105 | 0.43 | – | – | COc1ccc(-c2ccc(S(=O)(=O)N(OC(C)C)[C@H](CCN3C(=O)c4ccccc4C3=O)C(=O)NO)cc2)cc1 | Active | 0.6 | Active | Active | Active | inhibition (HUVEC [1]): Dose-dependent effect; inhibition [2]: Active; inhibition (HUVEC [4]): Dose-dependent effect; inhibition (HUVEC [6]): Dose-dependent effect; inhibition (HUVEC [7]): Active; inhibition [8]: Active; inhibition (Mus musculus [9]): Dose-dependent effect; inhibition [10]: Active; inhibition [11]: Active; viability at 18 h, up to 10 µM [13]: 85%; inhibition [15]: Dose-dependent effect; Activity (HUVEC [16]): Non-toxic; inhibition [17]: Dose-dependent effect; inhibition [18]: Active; inhibition [19]: Active; inhibition (Mus musculus [20]): Active; inhibition (Mus musculus [21]): Dose-dependent effect
2 | 1400 | 36 | 2.9 | 25 | – | COc1ccc(-c2ccc(S(=O)(=O)N(OC(C)C)[C@H](CCNC(=O)Cc3ccccc3)C(=O)NO)cc2)cc1 | – | – | – | – | – | –
3 | 26000 | – | 3900 | 5500 | 590 | CC(=O)NCC[C@H](C(=O)NO)N(OC(C)C)S(=O)(=O)c1ccccc1 | inactive | 0.9 | inactive | inactive | inactive | inhibition (HUVEC [25]): inactive; inhibition [26]: inactive; inhibition [28]: inactive; IC50 (Collagenase 3): 1800 nM
4 | 780 | 450 | 9 | – | 1.5 | CC(C)ON([C@H](CCNC(=O)c1ccccc1)C(=O)NO)S(=O)(=O)c1ccc(-c2ccccc2)cc1 | – | – | – | – | – | –
